# In ChEMBL document CHEMBL1909507, “Substituted phenyl 4-(2-oxoimidazolidin-1-yl)benzenesulfonamides as antimitotics. Antiproliferative, antiangiogenic and antitumoral activity, and quantitative structure-activity relationships” (Eur J Med Chem, 2011):
# Active and inactive are the calls of the source. No cut-off for these calls is given here.
# Assays:
# MDA-MB-231 [1] = assay: Antiproliferative activity against human MDA-MB-231 after 48 hrs by SRB assay; type: functional, cell-based; conditions: MDA-MB-231, 48 h
# CHO-TAX 5-6 [2] = assay: Ratio of IC50 for paclitaxel-resistant CHO-TAX 5-6 cells to IC50 for CHO cells; type: functional, Cricetulus griseus
# Procedure, shortened: (§1)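 Each ratio is the IC50 in the resistant line divided by the IC50 in its parental line (CHO for CHO-TAX 5-6 and CHO-VV 3-2; CEM for CEM-VLB).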
# [3] = Antiproliferative activity against mouse B16F0 after 48 hrs by SRB assay
# CHO = assay: Antiproliferative activity against Chinese hamster CHO after 48 hrs by SRB assay; conditions: Cricetulus griseus
# [4] = Antiproliferative activity against mouse P388D1 after 48 hrs by SRB assay; conditions: P388D1, 48 h
# [5] = Antiproliferative activity against human multidrug-resistant CEM/VLB cells after 48 hrs by SRB assay; type: functional
# K562 = assay: Antiproliferative activity against human K562 after 48 hrs by SRB assay; type: functional, cell-based; conditions: K562, 48 h
# M21 [6] = assay: Antiproliferative activity against human M21 cells after 48 hrs by SRB assay; type: functional, cell-based; conditions: M21, 48 h
# Procedure, shortened: (§2)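 Adherent cells were seeded per line (e.g. HT-29 5000, M21 3500, MCF7 7500, CHO and CHO-VV 3-2 and CHO-TAX 5-6 1000 cells/well) and grown 24 h at 37 °C, 5% CO₂. DMSO-solubilized drug was diluted in medium and added at 1000–0.98 nM for 48 h. Cells were fixed with cold 10% TCA and stained with 0.1% sulforhodamine B, with absorbance read at 530–565 nm.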
# CHO-VV 3-2 [7] = assay: Ratio of IC50 for colchicine and vinblastine-resistant CHO-VV 3-2 cells to IC50 for CHO cells; type: functional, Cricetulus griseus; procedure, shortened: as §1
# M21 [8] = assay: Cell cycle arrest in human M21 cells assessed as accumulation at G0/G1 phase at 5 times IC50 after 24 hrs using propidium iodide staining by flow cytometric analysis (reference value: 61%); type: functional
# Procedure, shortened: (§3)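 Cells were trypsinized, fixed in ice-cold ethanol, treated with RNase, and stained with propidium iodide (1 mg/mL stock) for 1 h on ice. Cell-cycle distribution was measured by flow cytometry.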
# M21 [9] = assay: Cell cycle arrest in human M21 cells assessed as accumulation at S phase at 5 times IC50 after 24 hrs using propidium iodide staining by flow cytometric analysis (reference value: 30%); type: functional; procedure, shortened: as §3
# CCRF-CEM [10] = assay: Antiproliferative activity against human CEM after 48 hrs by SRB assay; type: functional, cell-based
# HT-1080 [11] = assay: Antiproliferative activity against human HT1080 after 48 hrs by SRB assay; type: functional, cell-based; conditions: HT-1080, 48 h; procedure, shortened: as §2
# M21 [12] = assay: Disruption of cytoskeleton microtubule structure of human M21 cells at 5 times IC50 after 16 hrs by indirect immunofluorescence assay; type: functional, cell-based
# Procedure, shortened: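 Cells were fixed in 3.7% formaldehyde, permeabilized with saponin, and stained with anti-β-tubulin TUB 2.1, Alexa-488 anti-mouse secondary and DAPI. Fluorescence microscopy was used for imaging.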
# CHO-TAX 5-6 [13] = assay: Antiproliferative activity against paclitaxel-resistant CHO-TAX 5-6 cells after 48 hrs by SRB assay; type: functional, cell-based; conditions: Cricetulus griseus, CHO-TAX 5-6, 48 h; procedure, shortened: as §2
# M21 [14] = assay: Cell cycle arrest in human M21 cells assessed as accumulation at G2/M phase at 5 times IC50 after 24 hrs using propidium iodide staining by flow cytometric analysis (reference value: 9%); type: functional; procedure, shortened: as §3
# SK-OV-3 = assay: Antiproliferative activity against human SKOV3 after 48 hrs by SRB assay; type: functional, cell-based; conditions: SK-OV-3, 48 h; procedure, shortened: as §2
# HT-1080 [15] = assay: Antitumor activity against human HT1080 cells xenografted in chicken chorioallantoic membrane assessed as inhibition of tumor growth at 3 ug, iv measured on day 17 by CAM assay; type: functional
# Procedure, shortened: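 Fertilized chicken eggs were incubated 10 days, then 3.5 × 10⁵ HT-1080 cells/egg were applied to the exposed chorioallantoic membrane. On day 11, drug was given iv in DMSO diluted in excipient (ethanol:cremophor:PBS 6.25:6.25:87.5). Read-out was tumor wet weight as % of untreated eggs, plus chick mortality. Data were pooled from two independent experiments of 10–12 eggs each.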
# DU-145 = assay: Antiproliferative activity against human DU145 after 48 hrs by SRB assay; type: functional, cell-based; conditions: DU-145, 48 h
# CCRF-CEM [16] = assay: Ratio of IC50 for human multidrug-resistant CEM/VLB cells to IC50 for human CEM cells; type: functional; procedure, shortened: as §1
# MDA-MB-231 [17] = assay: Displacement of N,N'-ethylenebis(iodoacetamide) from beta-tubulin colchicine-binding site in human MDA-MB-231 cells at 1000 times IC50 preincubated for 2 hrs before N,N'-ethylenebis(iodoacetamide) addition measured after 1.5 hrs by chemiluminescence assay; type: cell-based
# Procedure, shortened: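 EBI (100, final) was added for 1.5 h at 37 °C with drug present; control was 0.5% DMSO. Sonicated lysates (20 µg protein) were run on 10% SDS-PAGE and blotted with anti-β-tubulin TUB 2.1. The β-tubulin–EBI adduct was scored by ECL.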
# HT-29 = assay: Antiproliferative activity against human HT-29 cells after 48 hrs by SRB assay; type: functional, cell-based; conditions: HT-29, 48 h; procedure, shortened: as §2
# CHO-VV 3-2 [18] = assay: Antiproliferative activity against colchicine and vinblastine-resistant CHO-VV 3-2 cells after 48 hrs by SRB assay; type: functional, cell-based; conditions: Cricetulus griseus, CHO-VV 3-2, 48 h; procedure, shortened: as §2
# L1210 = assay: Antiproliferative activity against mouse L1210 after 48 hrs by SRB assay; type: functional, cell-based; conditions: L1210, 48 h
# [19] = Toxicity against fertilized chicken embryo assessed as mortality at 3 ug, iv by CAM assay; type: organism-based, Gallus gallus; conditions: in vivo, read-out: Activity
# Procedure, shortened: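 HT-1080 fibrosarcoma cells (3.5 × 10⁵ cells/egg) grafted onto the chorioallantoic membrane of fertilized chicken eggs (10 days preincubation). On day 11, drug in DMSO diluted into excipient (ethanol:cremophor:PBS 6.25:6.25:87.5) given iv at 3 µg per egg. Chick mortality recorded over 7-day tumor growth period. Untreated eggs as negative controls and for normalization. Cumulative results from two independent experiments, 10–12 eggs each.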
# MCF7 = assay: Antiproliferative activity against human MCF7 cells after 48 hrs by SRB assay; type: functional, cell-based; conditions: MCF7, 48 h; procedure, shortened: as §2
Structure (SMILES),IC50 (MDA-MB-231 [1]),Ratio IC50 (CHO-TAX 5-6 [2]),IC50 [3],IC50 (CHO),IC50 [4],IC50 [5],IC50 (K562),IC50 (M21 [6]),Ratio IC50 (CHO-VV 3-2 [7]),Activity (M21 [8]),Activity (M21 [9]),IC50 (CCRF-CEM [10]),IC50 (HT-1080 [11]),Activity (M21 [12]),IC50 (CHO-TAX 5-6 [13]),Activity (M21 [14]),IC50 (SK-OV-3),IC50 (DU-145),Ratio IC50 (CCRF-CEM [16]),Activity (MDA-MB-231 [17]),other results
O=C1NCCN1c1ccc(S(=O)(=O)Nc2cccc(Cl)c2)cc1,200 nM,0.6,190 nM,96 nM,78 nM,170 nM,69 nM,25 nM,1.6,5%,33%,77 nM,68 nM,Active,58 nM,62%,70 nM,230 nM,2.2,Active,inhibition (HT-1080 [15]): inactive; IC50 (HT-29): 55 nM; IC50 (CHO-VV 3-2 [18]): 150 nM; IC50 (L1210): 77 nM; mortality [19]: 8%; IC50 (MCF7): 79 nM
O=C1NCCN1c1ccc(S(=O)(=O)Nc2cccc(Br)c2)cc1,290 nM,0.3,270 nM,250 nM,90 nM,250 nM,87 nM,59 nM,1.1,2%,20%,110 nM,170 nM,Active,76 nM,78%,170 nM,340 nM,2.3,Active,growth inhibition (GI) (HT-1080 [15]): 19%; IC50 (HT-29): 77 nM; IC50 (CHO-VV 3-2 [18]): 270 nM; IC50 (L1210): 99 nM; mortality [19]: 24%; IC50 (MCF7): 100 nM
COc1cc(NS(=O)(=O)c2ccc(N3CCNC3=O)cc2)cc(OC)c1,340 nM,0.67,280 nM,330 nM,200 nM,1010 nM,110 nM,60 nM,2.1,13%,28%,170 nM,150 nM,Active,220 nM,59%,170 nM,700 nM,5.9,Active,growth inhibition (GI) (HT-1080 [15]): 31%; IC50 (HT-29): 78 nM; IC50 (CHO-VV 3-2 [18]): 690 nM; IC50 (L1210): 110 nM; mortality [19]: 13%; IC50 (MCF7): 170 nM
Cc1ccc(C)c(NS(=O)(=O)c2ccc(N3CCNC3=O)cc2)c1,110 nM,0.7,86 nM,77 nM,79 nM,120 nM,72 nM,27 nM,1.4,1%,20%,74 nM,65 nM,Active,54 nM,79%,72 nM,1610 nM,1.6,Active,inhibition (HT-1080 [15]): inactive; IC50 (HT-29): 46 nM; IC50 (CHO-VV 3-2 [18]): 110 nM; IC50 (L1210): 81 nM; mortality [19]: 27%; IC50 (MCF7): 48 nM
